Legend:
Assay type in all cases: functional
Citrobacter = assay: Antibacterial activity against Citrobacter spp. by broth microdilution method
Outline: (§1)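 MICs were determined by CLSI broth microdilution against clinical isolate panels that included aminoglycoside-resistant isolates. […] MIC90 was derived per group and not calculated when n was <10. Imipenem, ceftobiprole, ciprofloxacin and tigecycline MICs were also determined for the resistant isolates.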

Escherichia coli [1] = assay: Antibacterial activity against Escherichia coli by broth microdilution method; outline: as §1
Enterobacter sp. = assay: Antibacterial activity against Enterobacter spp. by broth microdilution method; outline: as §1
Klebsiella sp. = assay: Antibacterial activity against Klebsiella spp. by broth microdilution method; outline: as §1
Proteus mirabilis = assay: Antibacterial activity against Proteus mirabilis by broth microdilution method; outline: as §1
[2] = Antibacterial activity against indole positive Proteae by broth microdilution method; outline: as §1
Serratia sp. = assay: Antibacterial activity against Serratia spp. by broth microdilution method; outline: as §1
Staphylococcus sp. = assay: Antibacterial activity against Staphylococcus spp. by broth microdilution method; outline: as §1
Acinetobacter sp. = assay: Antibacterial activity against Acinetobacter spp. by broth microdilution method; outline: as §1
Pseudomonas aeruginosa [3] = assay: Antibacterial activity against Pseudomonas aeruginosa by broth microdilution method; outline: as §1
Staphylococcus aureus [4] = assay: Antibacterial activity against aminoglycoside-resistant Staphylococcus aureus expressing APH(2'') + AAC(6') by broth microdilution method
Outline: (§2)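 MICs were measured by broth microdilution following CLSI guidance. The strains formed a 25-strain screening panel with diverse aminoglycoside resistance mechanisms. The panel included Gram-negative and S. aureus strains carrying key aminoglycoside-modifying enzymes, strains with altered permeability or efflux, and an armA ribosomal methyltransferase strain.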

Acinetobacter = assay: Antibacterial activity against aminoglycoside-resistant Acinetobacter spp. expressing APH(3')-6 by broth microdilution method
Outline: (§3)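 Clinical aminoglycoside-resistant isolates were each carrying a single aminoglycoside-modifying enzyme. […] MICs were determined by CLSI broth microdilution.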

Acinetobacter baumannii [5] = assay: Antibacterial activity against aminoglycoside-susceptible Acinetobacter baumannii by broth microdilution method
Acinetobacter baumannii [6] = assay: Antibacterial activity against Acinetobacter baumannii ATCC 19606 by broth microdilution method; settings: ATCC 19606 = CIP 70.34 = JCM 6841; outline: as §2
[7] = system: Acinetobacter calcoaceticus; assay: Antibacterial activity against aminoglycoside-resistant Acinetobacter calcoaceticus expressing AAC(6')-1 by broth microdilution method; outline: as §3
Pseudomonas aeruginosa [8] = assay: Antibacterial activity against Pseudomonas aeruginosa ATCC 27853 by broth microdilution method
Pseudomonas aeruginosa [9] = assay: Antibacterial activity against wild type Pseudomonas aeruginosa expressing efflux pump by broth microdilution method
Outline: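 MIC was determined by CLSI broth microdilution, read in μg/ml. The strain came from a 25-strain screening panel with diverse aminoglycoside resistance mechanisms. The panel included strains with changes in permeability or efflux, key aminoglycoside-modifying enzymes and an armA methyltransferase strain.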

Pseudomonas aeruginosa [10] = assay: Antibacterial activity against efflux pump deficient Pseudomonas aeruginosa by broth microdilution method
Pseudomonas aeruginosa [11] = assay: Antibacterial activity against Pseudomonas aeruginosa expressing mexXY operon by broth microdilution method; outline: as §2
Pseudomonas aeruginosa [12] = assay: Antibacterial activity against Pseudomonas aeruginosa expressing ANT(4')-2 by broth microdilution method; outline: as §2
Pseudomonas aeruginosa [13] = assay: Antibacterial activity against Pseudomonas aeruginosa expressing AAC(3)-1 by broth microdilution method
Pseudomonas aeruginosa [14] = assay: Antibacterial activity against Pseudomonas aeruginosa expressing AAC(6')-2 by broth microdilution method
Klebsiella pneumoniae [15] = assay: Antibacterial activity against aminoglycoside-resistant Klebsiella pneumoniae expressing AAC(3)-1 by broth microdilution method; outline: as §3
Citrobacter freundii [16] = assay: Antibacterial activity against aminoglycoside-resistant Citrobacter freundii expressing AAC(3)-2 by broth microdilution method; outline: as §3
Klebsiella aerogenes [17] = assay: Antibacterial activity against aminoglycoside-resistant Enterobacter aerogenes expressing AAC(3)-2 by broth microdilution method; outline: as §3
Enterobacter cloacae [18] = assay: Antibacterial activity against aminoglycoside-resistant Enterobacter cloacae expressing AAC(3)-2 by broth microdilution method; outline: as §3
Escherichia coli [19] = assay: Antibacterial activity against aminoglycoside-resistant Escherichia coli expressing AAC(3)-2 by broth microdilution method; outline: as §3
Klebsiella oxytoca [20] = assay: Antibacterial activity against aminoglycoside-resistant Klebsiella oxytoca expressing AAC(3)-2 by broth microdilution method; outline: as §3
Klebsiella pneumoniae [21] = assay: Antibacterial activity against aminoglycoside-resistant Klebsiella pneumoniae expressing AAC(3)-2 by broth microdilution method; outline: as §3
Serratia liquefaciens = assay: Antibacterial activity against aminoglycoside-resistant Serratia liquefaciens expressing AAC(3)-2 by broth microdilution method; outline: as §3
Escherichia coli [22] = assay: Antibacterial activity against aminoglycoside-resistant Escherichia coli expressing AAC(3)-4 by broth microdilution method; outline: as §3
Klebsiella pneumoniae [23] = assay: Antibacterial activity against aminoglycoside-resistant Klebsiella pneumoniae expressing AAC(3)-4 by broth microdilution method; outline: as §3
Citrobacter freundii [24] = assay: Antibacterial activity against aminoglycoside-resistant Citrobacter freundii expressing AAC(6')-1 by broth microdilution method; outline: as §3
Klebsiella aerogenes [25] = assay: Antibacterial activity against aminoglycoside-resistant Enterobacter aerogenes expressing AAC(6')-1 by broth microdilution method; outline: as §3
Enterobacter cloacae [26] = assay: Antibacterial activity against aminoglycoside-resistant Enterobacter cloacae expressing AAC(6')-1 by broth microdilution method; outline: as §3
Escherichia coli [27] = assay: Antibacterial activity against aminoglycoside-resistant Escherichia coli expressing AAC(6')-1 by broth microdilution method; outline: as §3
Klebsiella oxytoca [28] = assay: Antibacterial activity against aminoglycoside-resistant Klebsiella oxytoca expressing AAC(6')-1 by broth microdilution method; outline: as §3
Klebsiella pneumoniae [29] = assay: Antibacterial activity against aminoglycoside-resistant Klebsiella pneumoniae expressing AAC(6')-1 by broth microdilution method; outline: as §3
Serratia marcescens [30] = assay: Antibacterial activity against aminoglycoside-resistant Serratia marcescens expressing AAC(6')-1 by broth microdilution method; outline: as §3
Staphylococcus aureus [31] = assay: Antibacterial activity against aminoglycoside-resistant Staphylococcus aureus expressing ANT(4',4'')-2 by broth microdilution method; outline: as §3
[32] = system: Staphylococcus epidermidis; assay: Antibacterial activity against aminoglycoside-resistant Staphylococcus epidermidis expressing ANT(4',4'')-2 by broth microdilution method; outline: as §3
Staphylococcus aureus [33] = assay: Antibacterial activity against aminoglycoside-resistant Staphylococcus aureus expressing APH(2'') + AAC(6')-1 by broth microdilution method; outline: as §3
[34] = system: Staphylococcus epidermidis; assay: Antibacterial activity against aminoglycoside-resistant Staphylococcus epidermidis expressing APH(2'') + AAC(6')-1 by broth microdilution method; outline: as §3
Acinetobacter baumannii [35] = assay: Antibacterial activity against aminoglycoside-resistant Acinetobacter baumannii expressing […] by broth microdilution method; outline: as §3
Acinetobacter baumannii [36] = assay: Antibacterial activity against aminoglycoside-resistant Acinetobacter baumannii expressing ANT(2'')-1 by broth microdilution method; outline: as §3
Acinetobacter baumannii [37] = assay: Antibacterial activity against aminoglycoside-resistant Acinetobacter baumannii expressing APH(3')-6 by broth microdilution method; outline: as §3
Pseudomonas aeruginosa [38] = assay: Antibacterial activity against aminoglycoside-resistant Pseudomonas aeruginosa expressing AAC(6')-2 by broth microdilution method; outline: as §3
Pseudomonas aeruginosa [39] = assay: Antibacterial activity against aminoglycoside-resistant Pseudomonas aeruginosa expressing ANT(2'')-1 by broth microdilution method; outline: as §3
[40] = system: Staphylococcus epidermidis; assay: Antibacterial activity against aminoglycoside-resistant Staphylococcus epidermidis expressing APH(3')-3 by broth microdilution method
Klebsiella pneumoniae [41] = assay: Antibacterial activity against Klebsiella pneumoniae ATCC 10031 by broth microdilution method; outline: as §2
Escherichia coli [42] = assay: Antibacterial activity against aminoglycoside-resistant Escherichia coli expressing ANT(6')-1 by broth microdilution method; outline: as §3
Escherichia coli [43] = assay: Antibacterial activity against Escherichia coli ATCC 25922 by broth microdilution method; outline: as §2
Escherichia coli [44] = assay: Antibacterial activity against aminoglycoside-resistant Escherichia coli expressing ANT(2'')-1 by broth microdilution method; outline: as §3
Escherichia coli [45] = assay: Antibacterial activity against aminoglycoside-resistant Escherichia coli expressing ANT(3)-2 by broth microdilution method; outline: as §3
Escherichia coli [46] = assay: Antibacterial activity against aminoglycoside-resistant Escherichia coli expressing armA methylase by broth microdilution method; outline: as §2
Serratia marcescens [47] = assay: Antibacterial activity against aminoglycoside-resistant Serratia marcescens expressing ANT(2''), AAC(6') by broth microdilution method; outline: as §2

CN(C)c1cc(NC(=O)CNC(C)(C)C)c(O)c2c1C[C@H]1C[C@H]3[C@H](N(C)C)C(O)=C(C(N)=O)C(=O)[C@@]3(O)C(O)=C1C2=O [TIGECYCLINE]
8 µg/mL: MIC90 (Proteus mirabilis)
16 µg/mL: MIC90 (Acinetobacter sp.) | MIC50 (Pseudomonas aeruginosa [3])
0.5 µg/mL: MIC50 (Citrobacter) | MIC90 (Escherichia coli [1]) | MIC50 (Enterobacter sp.) | MIC90 (Staphylococcus sp.)
> 16 µg/mL: MIC90 (Pseudomonas aeruginosa [3])
1 µg/mL: MIC50 (Klebsiella sp.)
4 µg/mL: MIC90 (Enterobacter sp.) | MIC50 (Proteus mirabilis)
0.25 µg/mL: MIC50 (Escherichia coli [1]) | MIC50 (Staphylococcus sp.)
2 µg/mL: MIC90 (Klebsiella sp.) | MIC50 [2] | MIC50 (Serratia sp.; Serratia sp. (in: enterobacteria)) | MIC50 (Acinetobacter sp.)

GENTAMICIN
50 µg/mL: MIC (Staphylococcus aureus [33]) | MIC [34]
32 µg/mL: MIC (Pseudomonas aeruginosa [14]) | MIC50 (Enterobacter sp.) | MIC50 (Klebsiella sp.) | MIC50 (Proteus mirabilis) | MIC50 (Staphylococcus sp.) | MIC (Klebsiella pneumoniae [15])
> 64 µg/mL: MIC (Staphylococcus aureus [4]) | MIC50 (Citrobacter) | MIC90 (Escherichia coli [1]) | MIC90 (Enterobacter sp.) | MIC90 (Klebsiella sp.) | MIC90 (Proteus mirabilis) | MIC50 [2] | MIC90 (Staphylococcus sp.) | MIC50 (Acinetobacter sp.) | MIC90 (Acinetobacter sp.) | MIC50 (Pseudomonas aeruginosa [3]) | MIC90 (Pseudomonas aeruginosa [3]) | MIC (Acinetobacter baumannii [36]) | MIC (Escherichia coli [44]) | MIC (Escherichia coli [45]) | MIC (Escherichia coli [46])
0.125 µg/mL: MIC (Pseudomonas aeruginosa [10]) | MIC (Klebsiella pneumoniae [41])
62 µg/mL: MIC (Citrobacter freundii [16]) | MIC (Klebsiella aerogenes [17]) | MIC (Enterobacter cloacae [18]) | MIC (Escherichia coli [19]) | MIC (Klebsiella oxytoca [20]) | MIC (Klebsiella pneumoniae [21]) | MIC (Serratia liquefaciens)
1 µg/mL: MIC (Acinetobacter) | MIC (Acinetobacter baumannii [5]) | MIC (Pseudomonas aeruginosa [8]) | MIC (Pseudomonas aeruginosa [9]) | MIC (Citrobacter freundii [24]) | MIC (Klebsiella aerogenes [25]) | MIC (Enterobacter cloacae [26]) | MIC (Escherichia coli [27]) | MIC (Klebsiella oxytoca [28]) | MIC (Klebsiella pneumoniae [29]) | MIC (Serratia marcescens [30]) | MIC (Staphylococcus aureus [31]) | MIC [32] | MIC [40] | MIC (Escherichia coli [43])
8 µg/mL: MIC [7]
56 µg/mL: MIC (Pseudomonas aeruginosa [39])
4 µg/mL: MIC (Pseudomonas aeruginosa [12]) | MIC (Acinetobacter baumannii [37]) | MIC (Escherichia coli [42]) | MIC (Serratia marcescens [47])
16 µg/mL: MIC (Acinetobacter baumannii [6]) | MIC (Escherichia coli [22]) | MIC (Klebsiella pneumoniae [23]) | MIC (Acinetobacter baumannii [35])
2 µg/mL: MIC (Pseudomonas aeruginosa [11])
64 µg/mL: MIC (Pseudomonas aeruginosa [13]) | MIC50 (Escherichia coli [1]) | MIC50 (Serratia sp.) | MIC (Pseudomonas aeruginosa [38])
